ChEMBL document CHEMBL3526048, “In vitro metabolism of rivoglitazone, a novel peroxisome proliferator-activated receptor γ agonist, in rat, monkey, and human liver microsomes and freshly isolated hepatocytes” (Drug Metab Dispos, 2011)

Tests used:
[1] = target: T1, UDP-glucuronosyltransferase 2B15 (Homo sapiens, UniProt P54855); experiment: Activity of human UGT2B15 expressed in microsomes isolated from baculovirus infected insect cell assessed as enzyme-mediated (2S,3S,4S,5R,6R)-6-((1-carboxy-2-(4-((6-methoxy-1-methyl-1H-benzo[d]imidazol-2-yl)methoxy)phenyl)ethylthio)carbonylamino)-3,4,5-trihydroxytetrahydro-2H-pyran-2-carboxylic acid formation at 20 uM after 4 hrs by radio-HPLC/LC-MS/MS analysis in presence of UDPGA; format: ADME
T1 sequence (P54855 whole entry): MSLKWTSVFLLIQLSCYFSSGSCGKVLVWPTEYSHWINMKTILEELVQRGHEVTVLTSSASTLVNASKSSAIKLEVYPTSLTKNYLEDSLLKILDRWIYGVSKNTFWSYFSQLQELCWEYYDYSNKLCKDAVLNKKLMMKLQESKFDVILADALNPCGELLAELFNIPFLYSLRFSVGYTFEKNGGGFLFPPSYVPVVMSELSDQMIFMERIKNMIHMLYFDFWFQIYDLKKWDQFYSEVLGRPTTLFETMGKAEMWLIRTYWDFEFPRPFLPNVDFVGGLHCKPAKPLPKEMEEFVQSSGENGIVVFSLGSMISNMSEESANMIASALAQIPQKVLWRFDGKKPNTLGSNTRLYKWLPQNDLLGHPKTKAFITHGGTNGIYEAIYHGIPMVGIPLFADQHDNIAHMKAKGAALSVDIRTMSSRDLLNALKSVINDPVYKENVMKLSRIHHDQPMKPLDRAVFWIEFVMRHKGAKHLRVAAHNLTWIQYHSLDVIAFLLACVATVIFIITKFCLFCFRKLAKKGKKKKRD

Cytochrome P450 2C8 = target: T2, Cytochrome P450 2C8 (Homo sapiens, UniProt P10632); experiment: Activity of human CYP2C8 expressed in microsomes isolated from baculovirus infected insect cell assessed as enzyme-mediated 2-mercapto-3-(4-((6-methoxy-1-methyl-1H-benzo[d]imidazol-2-yl)methoxy)phenyl)propanamide formation at 20 uM after 2 hrs by radio-HPLC/LC-MS/MS analysis in presence of NADPH-generating system and NADPH-generating system/SAM; format: ADME
T2 sequence (P10632 whole entry): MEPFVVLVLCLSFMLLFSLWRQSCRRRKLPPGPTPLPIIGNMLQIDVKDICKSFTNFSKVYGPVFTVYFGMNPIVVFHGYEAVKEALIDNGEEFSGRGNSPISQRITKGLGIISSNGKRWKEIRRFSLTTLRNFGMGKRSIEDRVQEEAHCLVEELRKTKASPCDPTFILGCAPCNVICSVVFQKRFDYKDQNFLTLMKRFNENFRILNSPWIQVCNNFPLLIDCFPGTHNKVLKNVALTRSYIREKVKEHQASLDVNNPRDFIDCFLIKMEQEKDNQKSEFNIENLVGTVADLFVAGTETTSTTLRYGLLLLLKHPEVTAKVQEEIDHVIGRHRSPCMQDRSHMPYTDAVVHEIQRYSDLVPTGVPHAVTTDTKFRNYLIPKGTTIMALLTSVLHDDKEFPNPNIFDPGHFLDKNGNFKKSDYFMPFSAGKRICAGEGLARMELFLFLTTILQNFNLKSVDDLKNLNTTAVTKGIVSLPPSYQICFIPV
How it was run: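 Baculovirus/insect-cell microsomes expressing single human CYPs, 1 mg/ml protein, with 50 mM potassium phosphate (pH 7.4) or 100 mM Tris-HCl (pH 7.5). NADPH-generating system: 2 mM NADP⁺, 20 mM glucose 6-phosphate, 2 units/ml G6PDH, 10 mM MgCl₂. [¹⁴C]rivoglitazone at 20 μM, 2 h at 37°C with shaking. Control used insect-cell control supersomes. Stopped with acetonitrile; supernatant concentrated under nitrogen; metabolites analysed by radio-HPLC, LC-MS and LC-MS/MS.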

[2] = target: T3, UDP-glucuronosyltransferase 1A3 (Homo sapiens, UniProt P35503); experiment: Activity of human UGT1A3 expressed in microsomes isolated from baculovirus infected insect cell assessed as enzyme-mediated 5-hydroxy-5-(4-((6-methoxy-1-methyl-1H-benzo[d]imidazol-2-yl)methoxy)benzyl)thiazolidine-2,4-dione formation at 20 uM after 4 hrs by radio-HPLC/LC-MS/MS analysis in presence of NADPH-generating system and NADPH-generating system/SAM in presence of UDPGA and UDPGA/SAM; format: ADME
T3 sequence (P35503 whole entry): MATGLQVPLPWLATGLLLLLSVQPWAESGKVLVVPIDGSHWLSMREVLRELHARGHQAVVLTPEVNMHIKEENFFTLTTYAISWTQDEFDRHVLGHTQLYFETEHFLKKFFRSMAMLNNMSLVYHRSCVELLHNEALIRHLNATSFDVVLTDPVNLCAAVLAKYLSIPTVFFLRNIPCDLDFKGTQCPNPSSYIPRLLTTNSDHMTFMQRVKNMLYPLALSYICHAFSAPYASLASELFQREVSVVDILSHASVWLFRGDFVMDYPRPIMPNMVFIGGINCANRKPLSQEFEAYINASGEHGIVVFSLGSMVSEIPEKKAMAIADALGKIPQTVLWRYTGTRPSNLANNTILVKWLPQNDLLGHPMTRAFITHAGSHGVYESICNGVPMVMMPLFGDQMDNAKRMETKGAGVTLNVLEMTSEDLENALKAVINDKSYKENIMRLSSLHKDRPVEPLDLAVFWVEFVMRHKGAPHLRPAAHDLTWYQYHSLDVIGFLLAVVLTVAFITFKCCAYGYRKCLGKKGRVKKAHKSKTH

Cytochrome P450 1A2 = target: T4, Cytochrome P450 1A2 (Homo sapiens, UniProt P05177); experiment: Activity of human CYP1A2 expressed in microsomes isolated from baculovirus infected insect cell assessed as enzyme-mediated 3-(4-((6-methoxy-1-methyl-1H-benzo[d]imidazol-2-yl)methoxy)phenyl)-2-(methylthio)propanoic acid formation at 20 uM after 2 hrs by radio-HPLC/LC-MS/MS analysis in presence of NADPH-generating system/SAM and UDPGA/SAM; format: ADME
T4 sequence (P05177 whole entry): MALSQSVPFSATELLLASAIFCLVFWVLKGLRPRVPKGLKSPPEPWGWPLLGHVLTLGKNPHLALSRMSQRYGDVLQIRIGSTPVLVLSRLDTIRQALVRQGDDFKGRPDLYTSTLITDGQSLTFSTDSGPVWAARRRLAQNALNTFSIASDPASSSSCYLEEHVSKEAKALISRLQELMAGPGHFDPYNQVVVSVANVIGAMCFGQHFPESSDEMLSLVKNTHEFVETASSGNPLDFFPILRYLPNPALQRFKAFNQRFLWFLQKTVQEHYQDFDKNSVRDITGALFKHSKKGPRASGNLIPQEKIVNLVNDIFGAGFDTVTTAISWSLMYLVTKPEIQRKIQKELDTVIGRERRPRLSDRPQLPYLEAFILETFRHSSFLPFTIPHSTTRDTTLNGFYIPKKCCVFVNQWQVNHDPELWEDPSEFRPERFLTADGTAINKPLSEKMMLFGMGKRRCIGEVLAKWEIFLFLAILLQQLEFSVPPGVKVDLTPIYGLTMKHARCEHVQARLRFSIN

Liver microsome = experiment: Drug metabolism in human liver microsomes assessed as formation of 5-(4-((6-hydroxy-1-methyl-1H-benzo[d]imidazol-2-yl)methoxy)benzyl)thiazolidine-2,4-dione at 20 uM after 2 hrs by radio-HPLC/LC-MS/MS analysis in presence of NADPH-generating system and NADPH-generating system/SAM; format: ADME
[3] = Drug metabolism in monkey hepatocytes assessed as formation of 2-((4-((2,4-dioxothiazolidin-5-yl)methyl)phenoxy)methyl)-1-methyl-1H-benzo[d]imidazol-6-yl hydrogen sulfate at 30 uM after 3 hrs by radio-HPLC/LC-MS/MS analysis; details: cynomolgus monkey

Drug metabolism [1]: metabolite_not_detected
Drug metabolism (Cytochrome P450 2C8): metabolite_detected
Drug metabolism [2]: metabolite_not_detected
Drug metabolism (Cytochrome P450 1A2): metabolite_not_detected
Drug metabolism (Liver microsome): metabolite_detected
Drug metabolism [3]: metabolite_detected
SMILES: COc1ccc2nc(COc3ccc(C[14CH]4SC(=O)NC4=O)cc3)n(C)c2c1.Cl (racemic)
